# This sample holds only a part of the variants without activity.
# B1: tRNA (parent)
# chain: GUUCCGUUGGCGUAAUGGUAACGCGUCUCCCUCCUAAGGAGAAGACUGCGGGUUCGAGUCCCGUACGGAACG
# Variants of: B1
# Test: yeast fitness relative to wild type (ratio to wild type); higher = fitter; tRNA-Arg(CCU), competitive growth, 37 C, YPD
# In short: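 Amplicons of the tRNA-Arg(CCU) gene were sequenced, 100-nucleotide paired-end, from the start population and from each end population of a pooled yeast competition. The competition, in six parallel replicates, lasted 24 hours in YPD at 37°C. Fitness relative to wild type was calculated from changes in genotype frequencies. Genotypes had to have ≥ 100 starting reads, and estimates < 0.5 were set to 0.5.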
row,Variant,yeast fitness
1,C5G G10A C11G U16G,≤ 0.5
2,C5G G9A A43G G48C A69C,≤ 0.5
3,C5G G23A G25C,≤ 0.5
4,C5G G10A A20U U26C U35C C49A G56A U64A,≤ 0.5
5,C5G G12A U47C C62A,≤ 0.5
6,C5G G10C U13G A37C,0.508
7,C5G G10C A43U C62A,≤ 0.5
8,C5G G25A A45C,0.705
9,C5G C60G,0.581
10,C5G C60A,0.663
11,C5G C27U G41C U53C,≤ 0.5
12,C5G C49G G63A,0.57
13,C5G C55U C61A A65U,0.669
14,C5G C30G C66U,≤ 0.5
15,C5G G6C U64C,0.586
16,C5G C55U G67A,0.598
17,C5G C29G C34U,≤ 0.5
18,C5G G39A A43U,0.575
19,C5G C61G A65U,≤ 0.5
20,C5G C27G C33U G56A,0.527
21,C5G C30G G52A,0.523
22,C5G C30G G52C,0.519
23,C5G C29G C33A,≤ 0.5
24,C5G G12A C46U,0.572

row,Variant,yeast fitness
1,C5G C34U C46A C62U,≤ 0.5
2,C5G G39C A70G,0.596
3,C5G G38A A43U G56A,≤ 0.5
4,C5G C27G A65C A70C,0.552
5,C5G G12A A14G C30G A45G G52A,≤ 0.5
6,C5G G9C G18A G25C A37C A43G,≤ 0.5
7,C5G G25A C46U A69U,0.576
8,C5G C33G C55U,0.875
9,C5G C29U C30A C66U,0.645
10,C5G C24U C33U C46A,≤ 0.5
11,C5G G12A A36U A42U U59C A65C,≤ 0.5
12,C5G C27G G38C G56C,≤ 0.5
13,C5G G12A C46U G48A G52C,≤ 0.5
14,C5G G12C G18A C24U C29U A36G A45C A69C,≤ 0.5
15,C5G G9C C30G,≤ 0.5
16,C5G G10C,0.651
17,C5G G9C A20G A21C U59C,≤ 0.5
18,C5G G10A C29G,≤ 0.5
19,C5G G38C A69U,≤ 0.5
20,C5G G10C G67A,≤ 0.5
21,C5G G17C A43U,0.516
22,C5G G48A C49G,0.658
23,C5G G10A C11G U16G C33G C61A,≤ 0.5
24,C5G C34G,0.62

row,Variant,yeast fitness
1,C5G C34U,0.599
2,C5G C24U A36C C49A,0.577
3,C5G G17C G23C C33G A43C,≤ 0.5
4,C5G C27U C62U,0.626
5,C5G G9C A57U,≤ 0.5
6,C5G C49G G50A A57C,≤ 0.5
7,C5G C29A G48A A65U,≤ 0.5
8,C5G G18C C60G,≤ 0.5
9,C5G G48A C49U A57G,0.624
10,C5G G9A C11U A21U C22U A57C C60G,0.535
11,C5G G12C,0.816
12,C5G G18A A57G A65C,≤ 0.5
13,C5G G25A G68C,0.69
14,C5G C55U G68C,0.506
15,C5G G10C U47A A70G,≤ 0.5
16,C5G C33A,0.616
17,C5G C33U,0.673
18,C5G C31A C55U A65C A70U,≤ 0.5
19,C5G G38A U59C,≤ 0.5
20,C5G G48A G68C,0.653
21,C5G C49U C61G,0.534
22,C5G G17A C34A G39C A40C G56C C61G C62G G68C,≤ 0.5
23,C5G C61G A69C,0.574
24,C5G G51C C61G,0.607

row,Variant,yeast fitness
1,C5G G18A,0.713
2,C5G G18C,0.733
3,C5G C34G C62G,0.59
4,C5G G9A C31G,0.767
5,C5G G17C U47A C55A G68A,0.562
6,C5G G9C A42G U54C U59C,≤ 0.5
7,C5G G48C,0.758
8,C5G C34G G38C G68C,≤ 0.5
9,C5G G12C G18A C24U C29U A36G,0.608
10,C5G C27U U54C,0.747
11,C5G G41C G67C,0.631
12,C5G G23C G48A G67A,0.567
13,C5G G17C G25A A40C G68A,≤ 0.5
14,C5G G17C A70U,≤ 0.5
15,C5G G6C U26G C61U,0.59
16,C5G C33U G56C,0.575
17,C5G C27G C61U,≤ 0.5
18,C5G C33G G67A,≤ 0.5
19,C5G C49U,0.815
20,C5G C24U C33U C34U G44A C62G,≤ 0.5
21,C5G G39A U47G C49G A69C,0.764
22,C5G G23A C34A,0.723
23,C5G C24U C31A,≤ 0.5
24,C5G G25A U28G G38C C62G C66U,≤ 0.5

row,Variant,yeast fitness
1,C5G G6C C30G C33U A45U,≤ 0.5
2,C5G C27U C66U,0.654
3,C5G C60A A69C,0.532
4,C5G G48C C49U,0.622
5,C5G C31U A36C G38A G50A,≤ 0.5
6,C5G G17C C46U G68A,≤ 0.5
7,C5G C31U G58C C62A,≤ 0.5
8,C5G G18A G48C G67A,≤ 0.5
9,C5G C31U C60U A69G,≤ 0.5
10,C5G G10A A20U C24U C34U A43U A69C,0.667
11,C5G C30U,0.799
12,C5G G17A A20C C49G G51A,≤ 0.5
13,C5G G17A A37C A65C,0.588
14,C5G C34U C55G A70G,≤ 0.5
15,C5G C24U C33U A57U A69U,≤ 0.5
16,C5G G17A A40C,0.651
17,C5G C27G U28A C30U G48A G58A C66U,≤ 0.5
18,C5G G10A C11G U16G C33G A65G,≤ 0.5
19,C5G C33A G41C A65C,≤ 0.5
20,C5G C27U C46U U54C,≤ 0.5
21,C5G G25A C34A C49G G50A,≤ 0.5
22,C5G G48A G56C A65G,≤ 0.5
23,C5G G10A C11G U16G C33G U59C,≤ 0.5
24,C5G G18A C27G C30U C31G,≤ 0.5

row,Variant,yeast fitness
1,C5G C27U A43U,0.54
2,C5G C46G A69U,0.712
3,C5G G17C C60U,0.686
4,C5G G25C G44A A69C,≤ 0.5
5,C5G G23C C33U A43C U64A,≤ 0.5
6,C5G C30U A42G,0.57
7,C5G C30G G56A G58C C61G,≤ 0.5
8,C5G G18C C31A G38U,≤ 0.5
9,C5G G41A A42C G50C A70G,≤ 0.5
10,C5G G9C A14C,≤ 0.5
11,C5G G23A C61G,≤ 0.5
12,C5G G23A C61A,0.529
13,C5G G6C C24U C46A,0.559
14,C5G G9C U28C C55U,≤ 0.5
15,C5G C46U C49U,0.944
16,C5G G17C G25A G51A,≤ 0.5
17,C5G C29A U59A,≤ 0.5
18,C5G C31U U32C U54G C55U C61U,≤ 0.5
19,C5G C34G C66U,≤ 0.5
20,C5G G17A G38A A40G A69U,≤ 0.5
21,C5G G25A C62G,0.648
22,C5G C46U G68C,0.596
23,C5G G51U G67C,≤ 0.5
24,C5G G17C U47A C55A,0.516

row,Variant,yeast fitness
1,C5G G10C G68U,≤ 0.5
2,C5G G10A G52A,0.741
3,C5G G51C U54A,≤ 0.5
4,C5G G41C U47A,0.526
5,C5G G41C U47G,≤ 0.5
6,C5G G41A,0.698
7,C5G G41C,0.736
8,C5G G12C A20U C24G C33A C46A C55A,≤ 0.5
9,C5G G6C U54C G56C G58A,≤ 0.5
10,C5G G6A G23A,≤ 0.5
11,C5G G10C G52A,≤ 0.5
12,C5G G23A G25C C49U,0.544
13,C5G C29A,0.604
14,C5G C29G,0.779
15,C5G C29U,0.793
16,C5G G17C A42U G52A G67U,≤ 0.5
17,C5G C31G G52C U54A C62G,0.5
18,C5G G50A A69U,0.742
19,C5G G50A A69C,0.571
20,C5G C29U C33U G39C,0.724
21,C5G G10A A40G A70G,≤ 0.5
22,C5G C33G C60G C66G,0.584
23,C5G G12U A45U A57U,≤ 0.5
